Assay results reported in ChEMBL document CHEMBL2429843 (J Med Chem, 2013).

Tests used:
[1] = Inhibition of Staphylococcus aureus TrmD using S-[methyl-3H] adenosyl-L-methionine as substrate assessed as leucine-tRNA methylation after 1 hr by scintillation proximity assay
Procedure, shortened: (§1)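 Radiometric SPA: TrmD in 50 mM HEPES pH 7.5 with 5 mM MgCl2 (E. coli and K. pneumoniae 10 nM, S. aureus 10 nM, P. aeruginosa 5 nM, H. influenzae 4 nM in enzyme reagent), mixed 1:1 with a reagent of 0.05 μM [3H]SAM, 2 μM unlabelled SAM and 2 μM synthetic E. coli leucine-tRNA. Compounds are 2-fold serial DMSO dilutions. Incubation is 1 h at room temperature.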

[2] = Inhibition of Escherichia coli TrmD using S-[methyl-3H] adenosyl-L-methionine as substrate assessed as leucine-tRNA methylation after 1 hr by scintillation proximity assay; procedure, shortened: as §1
[3] = Selectivity ratio for Escherichia coli TrmD over human PRMT1
[4] = molecular target: Protein arginine N-methyltransferase 1 (Homo sapiens) (UniProt Q99873); experiment: Inhibition of human PRMT1 at 20 uM relative to control
Haemophilus influenzae = experiment: Antibacterial activity against recombinant Haemophilus influenzae harboring acrB::cap mutant assessed as growth inhibition by broth microdilution method; assay type: functional
[5] = Selectivity ratio for Escherichia coli TrmD over human SET7/9
[6] = Inhibition of Haemophilus influenzae TrmD using S-[methyl-3H] adenosyl-L-methionine as substrate assessed as leucine-tRNA methylation after 1 hr by scintillation proximity assay; procedure, shortened: as §1
[7] = molecular target: T1, Histone-lysine N-methyltransferase SETD7 (Homo sapiens) (UniProt Q8WTS6); experiment: Inhibition of human SET7/9 at 20 uM relative to control
T1 sequence (whole entry): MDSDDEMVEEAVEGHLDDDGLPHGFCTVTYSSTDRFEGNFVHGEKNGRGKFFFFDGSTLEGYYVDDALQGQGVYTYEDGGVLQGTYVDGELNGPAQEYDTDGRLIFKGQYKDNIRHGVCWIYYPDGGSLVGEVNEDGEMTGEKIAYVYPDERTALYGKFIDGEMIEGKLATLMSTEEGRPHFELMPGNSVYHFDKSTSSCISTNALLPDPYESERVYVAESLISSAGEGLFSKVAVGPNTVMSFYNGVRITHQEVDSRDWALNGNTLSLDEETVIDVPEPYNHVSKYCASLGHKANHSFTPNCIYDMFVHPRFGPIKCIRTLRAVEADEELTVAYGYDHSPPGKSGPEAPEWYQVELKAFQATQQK

Protein arginine N-methyltransferase 1 (Homo sapiens), sequence (Q99873 whole entry, looked up): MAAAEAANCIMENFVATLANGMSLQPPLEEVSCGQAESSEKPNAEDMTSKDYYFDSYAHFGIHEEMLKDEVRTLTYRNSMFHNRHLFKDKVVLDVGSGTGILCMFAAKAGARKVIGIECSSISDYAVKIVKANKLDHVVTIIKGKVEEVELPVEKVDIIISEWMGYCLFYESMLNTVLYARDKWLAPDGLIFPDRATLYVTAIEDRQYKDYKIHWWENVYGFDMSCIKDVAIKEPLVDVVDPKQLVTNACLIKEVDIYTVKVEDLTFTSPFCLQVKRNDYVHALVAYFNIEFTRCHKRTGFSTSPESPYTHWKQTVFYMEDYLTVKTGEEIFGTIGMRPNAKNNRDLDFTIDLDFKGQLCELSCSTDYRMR

In the case of `O=C(NCc1ccc(CN2CCC(O)C2)cc1)c1csc2nc[nH]c(=O)c12` (stereo not drawn), the IC50 [1] is reported as 4400 nM, the IC50 [2] is reported as 420 nM and the Selectivity ratio [3] is reported as 50. The inhibition [4] was < 10%, the MIC (Haemophilus influenzae) was 3.1 µM and the Selectivity ratio [5] was 50. The IC50 [6] was 370 nM and the inhibition [7] was < 10%.
